Hits are enriched below; roughly 5.7% of the tested compounds scored in any of these assays.
Beta cell apopt: blocks beta cell apoptosis | INS-1E cytokine-induced death, ATP luminescence, 48 h; percent of positive-control rescue, neutral wells zero | protection from apoptosis, % (concentration not given with the values) | hit rate 0.8% among 300,000 | AID 435005;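 active = Every replicate reaches about 75%, or at least half do and their mean reaches it too, limit read from the data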;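 note: 0% = cytokine-treated negative control wells and 100% = positive control rescue; higher means more ATP so stronger rescue from cytokine killing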
Mdm2-MdmX inh: inhibitors of human Mdm2/MdmX interaction | O15151+Q00987 | SaOS-2 split-luciferase Mdm2/MdmX complementation, luminescence | inhibition, % at 8 µM | hit rate 3% among 330,000;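 active = inhibition of at least 50% at 8 µM in the primary screen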
Target sequence (O15151 whole entry, looked up): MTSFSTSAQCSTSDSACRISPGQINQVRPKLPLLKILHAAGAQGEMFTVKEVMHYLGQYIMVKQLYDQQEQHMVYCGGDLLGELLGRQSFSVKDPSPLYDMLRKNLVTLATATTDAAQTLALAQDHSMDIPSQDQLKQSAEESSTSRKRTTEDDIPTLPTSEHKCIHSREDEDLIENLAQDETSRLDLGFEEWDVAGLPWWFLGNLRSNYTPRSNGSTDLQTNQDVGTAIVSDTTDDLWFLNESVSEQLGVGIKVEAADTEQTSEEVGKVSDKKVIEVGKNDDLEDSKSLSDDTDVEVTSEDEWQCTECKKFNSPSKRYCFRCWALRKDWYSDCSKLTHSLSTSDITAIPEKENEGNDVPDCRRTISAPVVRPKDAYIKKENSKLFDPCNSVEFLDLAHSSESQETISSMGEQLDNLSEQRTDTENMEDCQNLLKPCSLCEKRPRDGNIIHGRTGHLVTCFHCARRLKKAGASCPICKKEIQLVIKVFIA
Target sequence (Q00987 whole entry, looked up): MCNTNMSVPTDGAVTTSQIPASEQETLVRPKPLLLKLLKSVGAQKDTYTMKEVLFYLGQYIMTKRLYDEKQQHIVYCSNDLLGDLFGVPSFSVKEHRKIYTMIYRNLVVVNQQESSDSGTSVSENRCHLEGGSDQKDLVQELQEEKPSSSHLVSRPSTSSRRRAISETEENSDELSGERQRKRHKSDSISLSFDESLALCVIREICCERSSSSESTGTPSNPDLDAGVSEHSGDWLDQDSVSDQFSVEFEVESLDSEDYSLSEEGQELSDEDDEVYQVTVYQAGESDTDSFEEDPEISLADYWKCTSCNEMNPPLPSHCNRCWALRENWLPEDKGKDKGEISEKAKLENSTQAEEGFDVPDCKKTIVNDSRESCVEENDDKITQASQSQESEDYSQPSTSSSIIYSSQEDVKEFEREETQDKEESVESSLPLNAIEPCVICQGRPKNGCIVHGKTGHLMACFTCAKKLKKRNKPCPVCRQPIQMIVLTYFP
T cruzi inh: blocks replication of Trypanosoma cruzi; T. cruzi beta-gal in NIH3T3, luminescence, 90 h; inhibition, % (no concentration beside the values); hit rate 1.4% among 300,000;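 active = mean inhibition across valid replicates above about 55%, limit read from the data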;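 note: signal also drops with host cell toxicity which is not excluded here; 0% = plate median of DMSO wells and 100% = zero luminescence signal; higher percent means less beta-gal luminescence so fewer parasites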
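Test system: β-gal T. cruzi (Tulahuen C4) inside NIH/3T3 cells / Quantity: 5,000 cells/well / Measured by: luminescence from GalScreen with 0.05% NP40, read after 60 min / Medium: DMEM plus 2% FBS / Measure: parasite load inhibition, % / Reagent: Tulahuen C4 trypomastigotes, 5000/well / Schedule: co-culture of at least 90 h after 3 h attachment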
SKKanGAS inh: inhibitors of SKKanGAS S. pyogenes growth in kanamycin (SK-promoter or general growth effect) | inhibition, % at 7.5 µM | hit rate 1.3% among 300,000 | AID 1662 | BacTiter-Glo, 6 h;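 active = mean replicate score, as percent of positive control median, at least 50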;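 note: strain carries kanamycin resistance gene driven by streptokinase promoter and grows in 40 µg/ml kanamycin; loss of luminescence reflects streptokinase promoter inhibition or plain growth inhibition; 0% = median of DMSO wells and 100% = positive control at its reference dose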
CSC inhib: cancer stem cell inhibition | AID 2717 | cancer stem cell-like cells viability, luminescence | hit rate 1.1% among 300,000 | inhibition, % at 7.5 µM; in the data active = inhibition above about 75%; tested in HMLE shEcad cells
Calb FLC: C. albicans growth modulation with fluconazole; C. albicans CaCi-2 (fluconazole-resistant clinical isolate) + fluconazole, Alamar Blue growth, 48 h; hit rate 0.57% among 300,000; growth inhibition, % (no concentration beside the values);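 active = growth inhibition above about 58% in most replicates, limit read from the data, passing the limit was not always enough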;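 note: all wells also contain fluconazole at 8 µg/ml as a sub-toxic cotreatment; 0% = median of DMSO wells and 100% = median of geldanamycin control wells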
Mdm2-MdmX conf: human Mdm2/MdmX binding inhibition, confirmed; shares compounds with Mdm2-MdmX inh; luminescent assay; inhibition, % at 8 µM; hit rate 55% among 10,000; AID 489028; in the data active = inhibition above about 40%
FLuc counter: inhibits full-length luciferase, flagging false Mdm2/MdmX hits | shares compounds with Mdm2-MdmX inh | SaOS-2 full-length luciferase counterscreen, luminescence | inhibition, % at 8 µM | hit rate 77% among 6,200 | AID 504607;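 active = mean inhibition at 8 µM reaching about 37%, which flags the compound as non-specific, limit read from the data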;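 note: p53-null SaOS-2 cells with luciferase driven by a doxycycline-inducible promoter; compound on cells about two nights before reading with doxycycline added after day one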
Active calls of the source: *; ? = inconclusive; / = no result given.

SMILES	Beta cell apopt	Mdm2-MdmX inh	T cruzi inh	SKKanGAS inh	CSC inhib	Calb FLC	Mdm2-MdmX conf	FLuc counter
O=C1CC(=Nc2ccccc2)NN1c1ccccc1	21	58*	-1	18	130*	23	1	/
CCC(c1nnc(SCC(=O)Nc2nnc(-c3ccccc3)o2)o1)N(C)C (configuration not stated)	-3	10	7	0	10	0	/	/
COc1ccc(C(=O)N[C@H](C(=O)NCc2ccco2)C(C)C)cc1	0	-4	-6	0	9	-12	/	/
CN1CCN(CC(=O)N2CCn3c4c(c5cc(C6CCCCC6)ccc53)CCCC42)CC1 (configuration not stated)	19	98*	15	/	46	111*	73*	52*
Cc1noc(C)c1S(=O)(=O)Nc1ccc(C(C)C)cc1	/	34	8	2	-6	5	/	/
CC1Sc2ccc(S(=O)(=O)N3CCC(C(=O)Nc4cccc(Cl)c4)CC3)cc2NC1=O (configuration not stated)	42	42	26	8	16	15	/	/
CN1CCN(CC/C=C2/c3ccccc3Sc3ccc(S(=O)(=O)N(C)C)cc32)CC1	-8	67*	29	-2	0	/	27	/
O=C(Cn1ncc(Cl)c(Cl)c1=O)NC1CCCCC1	-9	100*	/	/	/	/	76*	56*
CCCNC(=O)c1ccc2snnc2c1	-4	15	-9	-1	-11	4	/	/
Cc1ccc(C(C(=O)NCC2CCCO2)N(Cc2ccccc2)C(=O)c2ccc(-c3ccccc3)[nH]2)o1 (configuration not stated)	-5	28	34	21	38	16	/	/
Cn1nnnc1Sc1ncnc2scc(-c3ccccc3Br)c12	-33	70*	/	/	52	/	67*	25
NC(=O)C1CCCN(C(=O)c2ccc(Cl)c(S(=O)(=O)N3CCc4ccccc43)c2)C1 (configuration not stated)	/	-11	/	/	/	/	/	/
C=CCNC(=O)c1c(CSc2ccc(Cl)cc2)noc1C(=O)NCCC	1	-20	-1	3	14	16	/	/
O=C(Cc1csc(Nc2nc(=S)[nH]c3ccccc23)n1)NCc1ccc(Cl)cc1	6	74*	13	-12	-4	6	6	/
N#CC1=C(N)NC(SCc2ccccc2)=C(C#N)C12CCCCC2	-4	64*	23	2	59	20	61*	72*
O=[N+]([O-])c1cccc(-c2cc(-c3cc(Br)ccc3O)[nH]n2)c1	/	93*	9	37	97*	84*	80*	59*
COc1ccc(/C=C/c2ccc3cccc(O)c3n2)c(OC)c1OC	31	100*	35	105*	73	59	18	/
COc1cccc(C(=O)NCCSc2c(C)[nH]c3ccccc23)c1OC	0	-12	10	6	-17	-9	/	/
COc1ccc(OCCC(=O)Nc2ccccc2)cc1	-3	2	-14	0	-8	-2	/	/
COc1cccc(N=Nc2ccc3cccnc3c2O)c1	90*	91*	43	118*	90*	86*	90*	23
O=C(c1ccco1)N1CCN(C(=O)N2c3ccccc3Sc3ccccc32)CC1	44	52*	4	6	70	7	63*	92*
CN1CCCC1CCNc1ccc2sc3ccccc3c(=O)c2c1 (configuration not stated)	-5	-8	34	3	45	-14	/	/
CCN(CC)c1ccc(C(=O)OCC(=O)Nc2cc3oc4ccccc4c3cc2OC)cc1	2	51*	-5	-7	/	1	26	/
Cc1onc(-c2ccccc2)c1C(=O)Nc1sc2c(c1C#N)CCC(C)C2 (configuration not stated)	19	59*	-1	-1	139*	11	55*	56*
COc1ccc(S(=O)(=O)NCC(c2ccc3c(c2)OCO3)N2CCN(c3ccccc3)CC2)cc1 (configuration not stated)	-2	25	13	-9	/	-4	/	/
SMILES	Beta cell apopt	Mdm2-MdmX inh	T cruzi inh	SKKanGAS inh	CSC inhib	Calb FLC	Mdm2-MdmX conf	FLuc counter
COc1ccc(NC2CCCN(C(=O)c3ccc4[nH]c(C)c(C)c4c3)C2)cc1 (configuration not stated)	-2	-9	5	5	-3	-28	/	/
Oc1[nH]c2ccc(Br)cc2c1N=NC(=S)Nc1ccc(F)cc1	29	71*	59*	109*	82*	67	70*	43*
O=C(Nc1ccc(N2CCN(C(=O)c3ccco3)CC2)c(Cl)c1)c1cccnc1	0	0	9	-1	-22	-2	/	/
COc1ccc(-c2cc3c(=O)n(CC(=O)NCc4cccnc4)nc(C)n3n2)cc1	2	-25	-7	2	-10	-1	/	/
CC(C)N(C(=O)[C@H]1C[C@H](CC(=O)NCc2cccc(C(F)(F)F)c2)C(=O)N2CCc3c([nH]c4cc(-c5ccco5)ccc34)[C@]12C)C(C)C	/	77*	/	/	/	/	3	/
O=C(N/N=C/c1cn(-c2cccs2)nc1-c1ccccc1)c1ccccc1O	7	63*	-24	37	23	-4	15	/
O=C(NCC1CCCN(C(=O)Cc2ccccc2Cl)C1)c1ccc(F)cc1 (configuration not stated)	-3	2	5	8	-12	0	/	/
O=S(=O)(c1ccccc1C(F)(F)F)N1CCN(c2ncnc3sccc23)CC1	27	29	/	/	6	/	/	/
CCOC(=O)C1=C(O)/C(=C/c2cn(CC(=O)NCC3CCCO3)c3ccccc23)SC1=Nc1ccc(C)cc1 (configuration not stated)	57	99*	/	/	76*	/	92*	47*
Nc1cc(S(=O)(=O)N2CCOCC2)ccc1Oc1cccc(Br)c1	/	19	/	/	/	/	/	/
CC(=O)NC(c1ccccc1)c1cc(Cl)c2cccnc2c1O (configuration not stated)	98*	77*	?	79*	104*	105*	64*	15
CC(C)C[C@@H](C(=O)NC1CCN(Cc2ccccc2)CC1)N1C(=O)N2CCc3c([nH]c4ccccc34)[C@@]2(C)C1=O	7	60*	65*	7	12	1	46*	58*
O=C(COC(=O)COc1ccc(Br)cc1)Nc1ccc2c(c1)OCCO2	2	15	/	/	/	/	/	/
O=C(CCCOc1ccccc1)NN1C(=O)NC2(CCCCC2)C1=O	-1	-17	2	2	/	-7	/	/
CC(=O)NC(=S)Nc1ccc(NC(=S)NC(=O)/C=C/c2ccco2)cc1	21	73*	-5	83*	6	-6	65*	35
